From PubChem BioAssay
CHT block = inhibitors of human choline transporter CHT. Q9GZV3. CHT-expressing cells, membrane potential dye, choline response; hits give low values. B-score at 10 µM. 0.86% of 310,000 active;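 active = B-score over 3 SD under the library average, and starting fluorescence ratio not unusually high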;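 also: choline stimulus applied at its EC90 after an EC20 pre-addition; B-score computed on integrated fluorescence ratio after choline addition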
COUP-TFII inh = blocks human COUP-TFII nuclear receptor | HEK293T NGFI-A luciferase reporter, luminescence | 0.7% of 370,000 active | inhibition, % at 8.6 µM | P24468;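 active = inhibition above a per-plate cutoff, mean inhibition of test wells between control levels plus 3 SD, cut at about 38% in these data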;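 also: cells cotransfected with COUP-TFII expression vector driving the NGFI-A reporter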
Target sequence (P24468 whole entry, looked up): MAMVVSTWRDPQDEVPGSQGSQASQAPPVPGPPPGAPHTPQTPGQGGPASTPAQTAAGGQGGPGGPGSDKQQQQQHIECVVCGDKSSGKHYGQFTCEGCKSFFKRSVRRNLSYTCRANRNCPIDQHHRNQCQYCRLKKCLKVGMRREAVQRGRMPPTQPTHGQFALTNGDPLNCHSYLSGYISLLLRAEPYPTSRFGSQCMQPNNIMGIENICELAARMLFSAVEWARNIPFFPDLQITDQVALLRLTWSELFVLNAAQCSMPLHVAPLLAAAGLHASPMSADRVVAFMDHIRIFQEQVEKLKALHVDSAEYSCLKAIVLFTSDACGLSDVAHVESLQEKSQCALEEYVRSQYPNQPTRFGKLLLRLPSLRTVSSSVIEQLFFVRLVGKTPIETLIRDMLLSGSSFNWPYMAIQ
GalR3 antagonist = human GalR3 antagonism; O60755; HEK293 GalR3-CNG cAMP membrane potential fluorescence; galR3 body fused to GalR1 C-terminus; inhibition, % at 3 µM; 0.44% of 360,000 active; AID 651719;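 active = inhibition above the screen-wide average plus 3 SD, cut at about 13% in these data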;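 also: forskolin and galanin both at EC90 stimulate the cells; cAMP rise reported by CNG channel membrane potential dye signal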
CHT allo act = human CHT allosteric activation; 0.49% of 310,000 active; B-score at 10 µM; AID 488977; CHT-expressing cells, membrane potential dye, choline EC20; hits give high values; LV-AA mutant CHT in HEK293 cells;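 active = initial fluorescence not abnormally high and integrated response B-score, plate-corrected, over 3 SD above library mean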
NR2E3 ag-1 = agonists of human NR2E3 nuclear receptor. Q9Y5X4. CHO-S Gal4-NCOR/VP16-NR2E3 two-hybrid, luciferase. inhibition of corepressor binding, % at 3.98 µM. 0.35% of 360,000 active. AID 602229;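 active = inhibition above the mean of all tested compounds plus 3 SD, cut at about 70% in these data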;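 also: higher means lower luciferase signal from less NR2E3 corepressor binding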
NR2E3 ag-2 = agonists of human nuclear receptor NR2E3; Q9Y5X4; GST-NR2E3/biotin-RetCOR TR-FRET, 1536-well; inhibition of corepressor binding, % at 4.78 µM; 0.12% of 320,000 active;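 active = percent inhibition above the cutoff of mean plus 3 SD of all tested compounds, set per screening campaign, cut at about 20% in these data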
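System: GST-tagged NR2E3 plus biotinylated RetCOR corepressor; Buffer or medium: pH 7.5 Tris-based buffer; Probe or stimulus: RetCOR corepressor, biotinylated, 7 nM; Doses: compound at 4.8 µM, single dose; Schedule: 5 h incubation at 4 °C; Technique: time-resolved FRET; Evaluation: percent inhibition of TR-FRET ratio; Replication: one well per compound, singlicate testing.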
CHT block conf = human CHT inhibition, confirmatory screen; CHT activity remaining % of control (hits give low values), % at 10 µM; AID 493221; 70% of 2,400 active; CHT-expressing cells, choline membrane potential dye; LV-to-AA substituted CHT, HEK293 cells; shares compounds with CHT block;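 active = choline transporter activity left, mean of duplicates at 10 µM, below buffer-only control mean minus 3 SD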;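 also: depolarization triggered by choline at its EC90 following an EC20 pre-addition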
HEK293 MPD ctr = activity in parental HEK293 cells lacking CHT; 4% of 2,400 active; shares compounds with CHT block; AID 493222; membrane potential ratio readout (active if shifted either direction beyond buffer ±3SD; no single direction) at 10 µM; membrane potential dye, choline response; active = decrease or increase beyond buffer ±3SD;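 also: parental cells lack the transporter so any hit is non-specific; ratio is peak minus trough fluorescence over baseline after EC90 choline challenge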
Hits are given with their value; n = inactive; x = no result shown. The list is not random: actives were taken first. Their share in the collection is about 2.3%.

SMILES	CHT block	COUP-TFII inh	GalR3 antagonist	CHT allo act	NR2E3 ag-1	NR2E3 ag-2	CHT block conf	HEK293 MPD ctr
O=C(Nc1ccc(F)cc1)Nc1ccccc1NS(=O)(=O)c1cccs1	-5.27	n	n	n	n	n	n	n
Cc1cc(C(=O)NC2CCCc3c2cnn3-c2cccc(C)c2C)no1 (stereo not given)	n	n	n	n	n	n	x	x
CC(/C=C1\NC(=S)NC1=O)=C\c1ccccc1	-5.45	n	n	n	n	n	67.6%	n
Cc1cccn2c(CNCC3OCCc4ccccc43)c(C(=O)N3CCCCC3)nc12 (stereo not given)	-6.57	n	n	n	n	n	48.2%	-13.2
O=S1(=O)CC2c3ccccc3CN2CN1Cc1ccccc1 (stereo not given)	x	n	x	x	x	x	x	x
CCOC(=O)Cc1csc(N/C(=N/S(=O)(=O)c2ccc(F)cc2F)c2ccccc2)n1	-6.78	n	n	n	n	n	63.1%	n
NC(=O)c1c(NC(=O)CN2C(=O)NC(Cc3ccccc3)C2=O)sc2c1CCC2 (stereo not given)	-6.3	n	n	n	n	n	61.6%	n
COc1ccc([N+](=O)[O-])c(S(=O)(=O)c2ccccc2)n1	-5.3	n	n	n	n	n	43.8%	n
Cc1ccccc1NC(=O)c1cccc(S(=O)(=O)Oc2ccc([N+](=O)[O-])cc2)c1	-5.72	n	n	n	n	n	n	n
Clc1ccc(CSc2ncnc3nc[nH]c23)cc1	-6.2	n	n	n	n	n	n	n
Cc1ccc2nc(CSc3nc(C)nc4c3oc3ccccc34)[nH]c2c1	x	n	n	x	n	x	x	x
CC1CCCCN1C(=O)c1ccc(CNC(=O)c2cccc(Br)c2)cc1 (stereo not given)	x	n	x	x	x	x	x	x
CCOc1ccc(NC(=S)NC(=O)c2c(Br)cnn2C)c([N+](=O)[O-])c1	n	n	n	n	n	n	x	x
O=C(O)CN1C(=O)/C(=C/C=C/c2ccccc2)SC1=S	-8.54	n	n	n	n	n	39.6%	n
Cc1ccc(S(=O)(=O)N2CCCc3ccccc32)cc1	x	n	n	x	n	x	x	x
Cc1ccccc1Cn1cc(CN2[C@@H](CC(C)C)COc3cc(Br)ccc3S2(=O)=O)nn1	x	n	x	x	x	x	x	x
CCSc1nnc2n1C(C)(C)Cc1ccccc1-2	-5.02	n	n	n	n	n	40.8%	n
Cc1ccc(-c2nnc(SCC(=O)NN=Cc3c[nH]c4ccccc34)n2-c2ccccc2)cc1	x	n	x	x	x	x	x	x
Cc1ccc(NC(=O)N2CCC(c3nc4ccc(Cl)cc4[nH]3)CC2)cc1F	x	n	x	x	x	x	x	x
CCOP(=O)(OCC)C(NC(=O)Nc1c(C)cc(C)cc1C)c1ccccc1 (stereo not given)	-5.97	n	n	n	n	n	n	n
Cc1nc2ccc(NC(=O)c3ccc(F)cc3Cl)cc2c(=O)[nH]1	x	n	x	x	x	x	x	x
S=C(NCCCN1CCOCC1)Nc1cccc(-c2nnc3n2CCCCC3)c1	-5.23	n	n	n	n	n	60.8%	n
COc1ccccc1C(=O)NC1CCN(C(=S)NCCc2ccccc2)CC1	-6.28	n	n	n	n	n	49.8%	n
C(#Cc1ccccc1)C[N+]1(CC#Cc2ccccc2)CCCC1	n	n	n	n	n	n	x	x
O=C(Nc1cccc(C2=NCCN2)c1)Nc1cccc(C2=NCCN2)c1	n	n	n	n	n	n	x	x
CC(C)Cn1c(=O)c2c(nc3n2CCCN3CCc2ccccc2)n(C)c1=O	-5.44	n	n	n	n	n	62.0%	n
O=C(NN=Cc1ccc(-c2ccccc2)cc1)c1cc(-c2ccc(Cl)cc2)n[nH]1	x	n	x	x	x	x	x	x
